The record followed here is ChEMBL document CHEMBL3407342, “Prodrugs of reverse fosmidomycin analogues” (J Med Chem, 2015).

Each structure is given as a SMILES string. pIC50: −log10 of the molar value. A value given as a limit tells only on which side of the number the result lay.

For series [1], the system named is Plasmodium falciparum. As to the kind of experiment: Antiplasmodial activity against blood stage forms of chloroquine-sensitive Plasmodium falciparum D10 incubated for 3 days by HRP2 detection based ELISA method. It is filed as functional, organism-based. The conditions noted are these: D10, 72 h. Put shortly:
(§1)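 Asexual blood-stage P. falciparum kept in continuous culture. Proliferation read by HRP2 ELISA. Each test used 12 serial dilutions. Values are means of at least two independent experiments, each run in duplicate.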
On the technique in general: An ELISA detects its analyte on a solid surface through an enzyme-linked reagent.

Series [2] relates to Plasmodium falciparum. As to the kind of experiment: Antiplasmodial activity against blood stage forms of multidrug-resistant Plasmodium falciparum Dd2 incubated for 3 days by HRP2 detection based ELISA method. The following applies: Dd2, 72 h. It is filed as functional, organism-based. Put shortly:
as §1

Series [3] can be described thus: Inhibition of recombinant Plasmodium falciparum IspC using [3,4,5-13C3]1-Deoxy-D-xylulose 5-phosphate substrate by photometric assay. In a few lines:
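Pf IspC inhibition values are mean ± SD from nine or more data points, obtained by nonlinear regression analysis.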

The subject of series [4] is Plasmodium falciparum. The series can be described thus: Antimalarial activity against Plasmodium falciparum infected in SCID mouse engrafted with human erythrocytes assessed as reduction in parasitemia at 50 mg/kg, ip qd for 4 days relative to control. It is filed as functional. Further details: scale not given: the % may be the effect or the level left. The conditions noted are these: route intraperitoneal. Put shortly:
(§2)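 P. falciparum SCID mouse model with treated groups of 2 mice and a control group of 5. Dosed orally or intraperitoneally once daily on days 3, 4, 5 and 6 after infection. Blood collected on day 4 after the first treatment; parasitized erythrocytes counted as % relative to control.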

Series [5] is described as follows: Selectivity index, ratio of IC50 for human HeLa cells to IC50 for blood stage forms of multidrug-resistant Plasmodium falciparum Dd2. The class given is toxicity, cell-based. The following applies: HeLa cells versus blood stage Plasmodium falciparum Dd2, read-out: Ratio IC50. Put shortly:
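Index computed as HeLa cell IC50 divided by P. falciparum Dd2 IC50. HeLa values are means of two duplicate determinations.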

Series [6] relates to Plasmodium berghei. As to the kind of experiment: Antimalarial activity against Plasmodium berghei infected in NMRI mouse assessed as reduction in parasitemia at 50 mg/kg, ip qd for 4 days starting 4 hrs post infection measured on 96 hrs post infection relative to control. The class given is functional. Further details: scale not given: the % may be the effect or the level left. The conditions noted are these: route intraperitoneal. Put shortly: (§3)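 Peters 4-day suppressive test in P. berghei-infected mice, 50 mg/kg once daily orally or intraperitoneally at 4, 24, 48 and 72 h after infection. Compound dissolved or suspended in 70:30 Tween 80/ethanol, then diluted 10× with water. Groups of 3 mice. Blood taken on day 4 (96 h). Activity is the difference in mean % parasitaemia between control and treated groups, as a percent of control.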

For series [7], the system named is Plasmodium berghei. The series can be described thus: Antimalarial activity against Plasmodium berghei infected in NMRI mouse assessed as mean survival time at 50 mg/kg, po qd for 4 days starting 4 hrs post infection measured on 96 hrs post infection (reference value: 4 days). The class given is functional. In a few lines: (§4)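 Standard 4-day Peters test in P. berghei-infected mice. Compounds dissolved or suspended in 70:30 Tween 80/ethanol, then diluted 10× with water. Given at 50 mg/kg once daily, orally or intraperitoneally, at 4, 24, 48 and 72 h postinfection (n = 3 mice per group). Blood collected at 96 h. Mean survival time reported; […].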

In series [8] the test system is Plasmodium berghei. The series can be described thus: Antimalarial activity against Plasmodium berghei infected in NMRI mouse assessed as reduction in parasitemia at 50 mg/kg, po qd for 4 days starting 4 hrs post infection measured on 96 hrs post infection relative to control. It is filed as functional. The arrangement: scale not given: the % may be the effect or the level left. In a few lines: as §3

The test system of the next series is HeLa. The series can be described thus: Cytotoxicity against human HeLa cells. The class given is cell-based. In a few lines:
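HeLa cytotoxicity values are the mean of two duplicate determinations.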

Series [9] concerns Plasmodium berghei. As to the kind of experiment: Antimalarial activity against Plasmodium berghei infected in NMRI mouse assessed as mean survival time at 50 mg/kg, ip qd for 4 days starting 4 hrs post infection measured on 96 hrs post infection (reference value: 4 days). The conditions noted are these: route intraperitoneal. The class given is functional. In a few lines: as §4

For series [10], the system named is Plasmodium falciparum. As to the kind of experiment: Antiplasmodial activity against blood stage forms of chloroquine-sensitive Plasmodium falciparum 3D7 incubated for 3 days by HRP2 detection based ELISA method. It is filed as functional, organism-based. The following applies: 3D7, 72 h. Put shortly: as §1
In series [11] the test system is Plasmodium falciparum. The series can be described thus: Antimalarial activity against Plasmodium falciparum infected in SCID mouse engrafted with human erythrocytes assessed as reduction in parasitemia at 50 mg/kg, po qd for 4 days relative to control. Further details: scale not given: the % may be the effect or the level left. It is filed as functional. Put shortly: as §2

In series [12] the test system is Plasmodium berghei. The series can be described thus: Antimalarial activity against Plasmodium berghei infected in NMRI mouse assessed as mean survival time at 30 mg/kg, po qd for 4 days starting 4 hrs post infection measured on 96 hrs post infection (reference value: 4 days). The class given is functional.
For series [13], the system named is Plasmodium berghei. The series can be described thus: Antimalarial activity against Plasmodium berghei infected in NMRI mouse assessed as reduction in parasitemia at 30 mg/kg, po qd for 4 days starting 4 hrs post infection measured on 96 hrs post infection relative to control. Further details: scale not given: the % may be the effect or the level left. The class given is functional.

Series [14] concerns Plasmodium falciparum. The series can be described thus: Antimalarial activity against Plasmodium falciparum infected in SCID mouse engrafted with human erythrocytes assessed as reduction in parasitemia at 5 mg/kg, po qd for 4 days relative to control. It is filed as functional. The arrangement: scale not given: the % may be the effect or the level left.
For series [15], the system named is Plasmodium falciparum. The series can be described thus: Antimalarial activity against Plasmodium falciparum infected in SCID mouse engrafted with human erythrocytes assessed as reduction in parasitemia at 13 mg/kg, po qd for 4 days relative to control. The arrangement: scale not given: the % may be the effect or the level left. The class given is functional.

In the case of `O=C(CCC(c1ccc(F)c(F)c1)P(=O)(O)O)NO` (stereo not given), the pIC50 (commonly the negative decadic logarithm of the IC50, by convention in mol/L) was 6.68 in the series on Plasmodium falciparum [1], 6.19 in the series on Plasmodium falciparum [2] and 8.55 in [3].
For `CN(O)C(=O)CCC(c1ccc(F)c(F)c1)P(=O)(O)O` (stereo not given), the Activity was found to be 0% in the series with Plasmodium falciparum [4], 62% in the series with Plasmodium berghei [6] and 57% in the series with Plasmodium berghei [8]. In series [5], the selectivity ratio was > 2500. In addition, the figures for the Survival in the series on Plasmodium berghei [7] and with Plasmodium berghei [9] were 6 days and 6.7 days, respectively. For the same compound, the pIC50 with Plasmodium falciparum [1] was 7.08; with HeLa it was < 3.00; in [3], 8.47.
Take `CN(O)C(=O)COC(c1ccc(F)c(F)c1)P(=O)(O)O` (stereo not given): in series [5], the selectivity ratio was > 7690. The pIC50 in the series on Plasmodium falciparum [1] is 6.28; in the series on HeLa, < 3.00; in series [3], 7.92.
Regarding `CC(=O)N(O)CCCP(=O)(OCOC(=O)C(C)(C)C)OCOC(=O)C(C)(C)C`, the figures for the pIC50 in the series with Plasmodium falciparum [2] and with Plasmodium falciparum [10] were 7.55 and 7.39, respectively.
As to `CC(C)(C)C(=O)OCOP(=O)(CCCN(O)C=O)OCOC(=O)C(C)(C)C`, the pIC50 in the series with Plasmodium falciparum [1] was 5.74; with Plasmodium falciparum [2], 6.31; in the series with Plasmodium falciparum [10], 6.32.
In the case of `CCCCOC(=O)OCOP(=O)(OCOC(=O)OCCCC)C(CCC(=O)NO)c1ccc(F)c(F)c1` (stereo not given), the pIC50 in the series with Plasmodium falciparum [1] was 7.00; in the series on Plasmodium falciparum [2], 8.05; in [3], < 3.00; with Plasmodium falciparum [10], 7.41.
With `CCCCOC(=O)OCOP(=O)(OCOC(=O)OCCCC)C(CCC(=O)N(C)O)c1ccc(F)c(F)c1` (stereo not given), the selectivity ratio in series [5] came out at 38000. In addition, the pIC50 is 3.72 in the series on HeLa, 8.30 in the series with Plasmodium falciparum [2], < 3.00 in series [3] and 7.89 with Plasmodium falciparum [10].
As to `CCCCOC(=O)OCOP(=O)(OCOC(=O)OCCCC)C(OCC(=O)N(C)O)c1ccc(F)c(F)c1` (stereo not given), the selectivity ratio in series [5] was 21100. Also, the pIC50 in the series with Plasmodium falciparum [1] was 7.51; with HeLa it was 3.72; in the series on Plasmodium falciparum [2] it was 8.05; in the series on Plasmodium falciparum [10], 7.85.
Take `CC(C)OC(=O)OCOP(=O)(OCOC(=O)OC(C)C)C(CCC(=O)NO)c1ccc(F)c(F)c1` (stereo not given): the results for the pIC50 (in the series on Plasmodium falciparum [2]; in series [3]; in the series with Plasmodium falciparum [10]) were 7.54, < 3.00 and 7.31, respectively.
Consider `CC(C)OC(=O)OCOP(=O)(OCOC(=O)OC(C)C)C(CCC(=O)N(C)O)c1ccc(F)c(F)c1` (stereo not given), for which the results for the pIC50 (in the series with Plasmodium falciparum [2]; in series [3]; in the series on Plasmodium falciparum [10]) were 8.15, 3.05 and 8.10, respectively.
Take `CC(C)OC(=O)OCOP(=O)(OCOC(=O)OC(C)C)C(OCC(=O)N(C)O)c1ccc(F)c(F)c1` (stereo not given): the pIC50 with Plasmodium falciparum [1] was 7.51; with Plasmodium falciparum [2] it was 7.54; in the series with Plasmodium falciparum [10] it was 7.46.
For `CC(=O)ON(C)C(=O)CCC(c1ccc(F)c(F)c1)P(=O)(OCOC(=O)OC(C)C)OCOC(=O)OC(C)C` (stereo not given), in series [5], the selectivity ratio came out at 23500. Also, the pIC50 was 7.21 in the series with Plasmodium falciparum [1], 3.73 with HeLa, 8.10 with Plasmodium falciparum [2] and 7.89 with Plasmodium falciparum [10].
On to `CCOC(=O)ON(C)C(=O)CCC(c1ccc(F)c(F)c1)P(=O)(OCOC(=O)OC(C)C)OCOC(=O)OC(C)C` (stereo not given), for which, in series [5], the selectivity ratio was 11400. In addition, the pIC50 with Plasmodium falciparum [1] was 6.89; in the series on HeLa it was 3.69; with Plasmodium falciparum [2], 7.74; in series [3] it was < 3.00; in the series on Plasmodium falciparum [10] it was 7.55.
Take `CCNC(=O)ON(C)C(=O)CCC(c1ccc(F)c(F)c1)P(=O)(OCOC(=O)OC(C)C)OCOC(=O)OC(C)C` (stereo not given): in the series on Plasmodium falciparum [11], the Activity was 0%. In addition, the selectivity ratio in series [5] came out at 14000. Further, the pIC50 in the series on Plasmodium falciparum [1] is 7.14; in the series on HeLa, 3.77; in the series on Plasmodium falciparum [2], 7.92; in series [3] it was < 3.00; in the series with Plasmodium falciparum [10] it was 7.85.
For `CC(C)OC(=O)OCOP(=O)(OCOC(=O)OC(C)C)C(CCC(=O)N(C)OC(=O)C(C)(C)C)c1ccc(F)c(F)c1` (stereo not given), the pIC50 with Plasmodium falciparum [1] was 6.66; with Plasmodium falciparum [2], 7.47; in series [3] it was < 3.00; in the series with Plasmodium falciparum [10], 7.37.
As for `O[C@@H](c1cc(C(F)(F)F)nc2c(C(F)(F)F)cccc12)[C@H]1CCCCN1` (relative stereo) [(S,R)-MEFLOQUINE], in the series with Plasmodium berghei [12], the Survival came out at 29 days. Further, the Activity with Plasmodium berghei [13] is 99.9%.
With `C[C@H]1[C@H](OC(=O)CCC(=O)O)O[C@@H]2O[C@@]3(C)CC[C@H]4[C@H](C)CC[C@@H]1[C@@]24OO3` [ARTESUNATE], the Survival in the series on Plasmodium berghei [12] stood at 10 days. Besides, the values for the Activity in the series on Plasmodium falciparum [14], in the series with Plasmodium falciparum [15] and in the series on Plasmodium berghei [13] were 90%, 90% and 99%, respectively.
Consider `CCN(CC)CCCC(C)Nc1ccnc2cc(Cl)ccc12` (stereo not given) [CHLOROQUINE], for which the Activity in the series with Plasmodium falciparum [14] and in the series on Plasmodium falciparum [15] was 90% in each case.
As to `O=CN(O)CCCP(=O)(O)O` [FOSMIDOMYCIN], the pIC50 is 5.89 with Plasmodium falciparum [1] and 6.80 in series [3].
Consider `CC(=O)N(O)CCCP(=O)(O)O` [FR-900098], for which the pIC50 in the series on Plasmodium falciparum [1] is 6.46; in the series with Plasmodium falciparum [2], 6.80; in series [3] it was 7.82; with Plasmodium falciparum [10] it was 6.80.
